The values that follow come from ChEMBL document CHEMBL4422671, “New Quinolylnitrones for Stroke Therapy: Antioxidant and Neuroprotective ( Z)- N- tert-Butyl-1-(2-chloro-6-methoxyquinolin-3-yl)methanimine Oxide as a New Lead-Compound for Ischemic Stroke Treatment” (J Med Chem, 2019).

Active and inactive are the calls of the source. The calls are words filed in the database; no cut-off is given here.

Assay [1] in a line: Neuroprotective activity against oxygen-glucose deprivation-induced cell death in Sprague-Dawley rat primary neuronal cells assessed as cell viability at 10 uM treated at onset of recovery period and measured at 24 hrs of recovery by MTT assay relative to control. To be noted: Primary neuron, read-out: Activity. The assay is classed as functional. An outline of the steps: (§1)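 Rat cortical neurons from E16–17 Sprague-Dawley embryos, used at 6–7 days in serum-free medium. OGD: glucose-free medium bubbled with 95% N2/5% CO2, <0.1% O2, 6.5% CO2, 37 °C, 4 h. Compound added at start of 24 h normoxic recovery. Viability by MTT (0.2 mg/mL, 1.5 h), lysis with HCl/SDS, read at 595/690 nm, relative to 100% control. Four to eight culture batches, each in quadruplicate.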
(In general: Tetrazolium dyes change colour on reduction, which living cells bring about.)

Assay [2] can be described thus: Neuroprotective activity against oxygen-glucose deprivation-induced cell death in Sprague-Dawley rat primary neuronal cells assessed as cell viability at 100 uM treated at onset of recovery period and measured at 24 hrs of recovery by MTT assay relative to control. Format: functional. The following applies: Primary neuron, read-out: Activity. An outline of the steps:
as §1

Assay [3] is described as follows: Antioxidant activity assessed as ABTS radical cation scavenging activity by measuring trolox equivalents at 10 uL after 1 min. The assay is classed as functional. An outline of the steps:
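ABTS radical cation made from 2 mM aqueous ABTS plus 0.17 mM potassium persulfate in 20 mM phosphate buffer pH 7.4, kept 12–16 h dark at rt. Diluted with ethanol to A734 0.70, then mixed with 10 μL compound from 10 mM stock. Absorbance read at rt 1 min after mixing. Trolox as standard.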

The target in assay [4] is Lipoxygenase (Glycine max) (UniProt Q39829). As to the kind of experiment: Inhibition of soybean lipoxygenase at 1 to 100 uM using sodium linoleate as substrate by UV-based analysis relative to control. The procedure, abridged: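 Soybean lipoxygenase (enzyme 1/9 ×10⁻⁴ w/v in saline) incubated at rt with 0.1 mM sodium linoleate and compound in DMSO, at several concentrations from 1 to 100 µM diluted from 10 mM stock. Conversion to 13-hydroperoxylinoleic acid recorded at 234 nm; IC50 derived. NDGA as reference inhibitor.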

A short description of assay [5]: Antioxidant activity assessed as superoxide anion scavenging activity at 0.1 mM pH 7.4 after 10 mins by NBT assay. The assay is classed as functional. An outline of the steps: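 Superoxide generated by xanthine/xanthine oxidase (0.07 U/mL) in 0.1 M phosphate buffer pH 7.4 containing NBT and compound at 0.1 mM final. After 10 min at rt, absorbance read at 560 nm. Caffeic acid as standard.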

In assay [6] the test system is Primary neuron. As to the kind of experiment: Neuroprotective activity against oxygen-glucose deprivation-induced ischemia in Sprague-Dawley rat primary neuronal cells assessed as reduction in lipid peroxidation at 10 to 250 uM measured after 4 hrs of recovery post OGD by fluorometric assay. Format: functional, cell-based.
In assay [7] the test system is Mus musculus. As to the kind of experiment: Neuroprotective activity in C57BL/6 mouse model of ischemia-induced cerebral ischemia model assessed reduction in neurodeficit score at 1.5 mg/kg, ip administered at onset of reperfusion period and measured at 5 days reperfusion post ischemia. The assay is classed as functional, organism-based.

Turning to `COc1ccc2nc(Cl)c(/C=[N+](\[O-])C(C)(C)C)cc2c1`, in assay [1], the viability at 10 µM was found to be 52%. The viability at 100 µM in assay [2] is 77.1%. Moreover, the Activity worked out at 7% in assay [3] and 5% in assay [5]. Besides, the inhibition (in general, the percentage by which the read-out fell short of the control) in assay [4] is 29%. The outcome in assay [6] and in assay [7] was Active.
